Rows were chosen to be rich in hits. Some 3.9% of all compounds tested hit in one or more screens of this group.
CHOP inhibitor = inhibitors of CHOP induction in ER stress response; CHO-K1 CHOP-promoter luciferase, tunicamycin-induced, 15-18 h; inhibition, % at 10 µM; 220,000 tested, 3.8% active; AID 2732;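 active = compounds that reduced the stress-induced luciferase reporter signal by more than about 70% of percent inhibition, limit read from the data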
Jurkat NFkB inh = lowers PMA/ionomycin-induced NF-kB signal in Jurkat cells; PMA/ionomycin-induced NF-kB luciferase reporter, luminescence; inhibition, % at 4 µM; 330,000 tested, 0.53% active; AID 435003; in the data active = inhibition above about 50%
Gli-Sufu antag = Gli-Sufu pathway antagonism; Sufu-KO-LIGHT fibroblasts, Gli luciferase reporter luminescence; inhibition, % at 5 µM; 340,000 tested, 0.74% active; AID 588413;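 active = inhibition above about 55%, limit read from the data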
XBP1 UPR activ = adaptive UPR (XBP1) activation. activation, % at 20 µM. 330,000 tested, 0.33% active. CHO-XBP1 luciferase reporter, IRE1-XBP1 UPR activation, luminescence; percent of tunicamycin response, DMSO as zero;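 active = versus positive control, 20 µM dose yields 30% or more activation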
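Assay system: IRE1-XBP1 luciferase reporter CHO line. Input: 1000 cells/well. Buffer or medium: F12 with 10% serum. Doses: 20 µM, 1% DMSO. Times: overnight seeding at 37 °C, 6 h compound treatment at 37 °C. Technique: Steady-Glo luciferase glow luminescence, 10 min after reagent addition.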
697 NFkB inh = inhibitors of the PMA/ionomycin-induced NF-kB reporter in 697 B cells; inhibition, % at 4 µM; 330,000 tested, 0.33% active; 697 B-cell NF-kB luciferase reporter, 16 h; in the data active = inhibition above about 35%
CHOP UPR activ = activators of apoptotic arm of unfolded protein response (CHOP); activation, % at 10 µM; 330,000 tested, 0.34% active; CHO-CHOP luciferase reporter, UPR activation, luminescence; percent of tunicamycin response over DMSO baseline;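 active = at 10 µM dose, activation of 40% or more, normalized to positive control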
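measured by = luciferase luminescence | assay system = CHO-CHOP cells, stable luciferase reporter of PERK-eIF2a-CHOP signalling | amount = 500 reporter cells seeded per well | timing = 6 h compound exposure at 37 °C after overnight seeding | controls = positive tunicamycin 10 µg/mL, negative DMSO alone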
Jurkat NFkB conf = lowers PMA/ionomycin-induced NF-kB signal in Jurkat cells; shares compounds with Jurkat NFkB inh; inhibition, % at 4 µM; AID 435020; Jurkat NF-kB luciferase, 16 h; 2,700 tested, 27% active;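 active = inhibition reaching about 45% at 4 µM in either replicate, limit read from the data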
Hits are given with their value; - = inactive; . = not tested or not shown.

SMILES	CHOP inhibitor	Jurkat NFkB inh	Gli-Sufu antag	XBP1 UPR activ	697 NFkB inh	CHOP UPR activ	Jurkat NFkB conf
NNC(=O)c1nc(-c2ccccc2)cc(-c2ccccc2)n1	.	-	-	-	-	-	.
C=CCNc1ncnc2c1cnn2-c1ccc(Cl)cc1	-	-	-	-	-	-	-
CC(C)Oc1ccc(C(CCN)C2CCCCC2)cc1 (configuration not stated)	.	56	-	-	-	-	-
Cc1ccc(C2=NNC(c3cccc(F)c3)S2)cc1 (configuration not stated)	-	-	-	-	-	-	-
Clc1ccc(Cn2ncc3c(NCc4ccccc4)ncnc32)cc1	-	56	-	-	-	-	-
Cc1ccc(C)c(NC(=O)C(Sc2nc3ccccc3c(=O)n2CC(C)C)c2ccccc2)c1 (configuration not stated)	-	65	.	-	-	-	-
N#CCC(CNc1ncc(C(F)(F)F)cc1Cl)OC(=O)c1c(F)cccc1F (configuration not stated)	.	75	-	-	-	-	-
CC(=O)N1N=C(c2ccco2)CC1c1cccs1 (configuration not stated)	-	-	-	-	-	-	.
CCOc1ccc(NS(=O)(=O)c2ccc(-c3cnc(C4CC4)o3)cc2)cc1	.	-	-	-	-	-	.
Cc1cc(C)nc(SCC(=O)c2ccc(F)cc2)n1	.	-	-	-	-	-	.
CC(=O)[C@@]1(O)CCC2C3CC[C@H]4C[C@@H](O)CC[C@]4(C)C3CC[C@@]21C (some centres not stated)	.	-	-	-	-	-	.
COc1cccc(-c2cc(=O)c3cc(NC(=O)c4ccc(Cl)cc4)ccc3[nH]2)c1	-	78	-	-	-	-	-
COc1ccc(C2CC(c3ccc4ccccc4c3)=NN2C(=O)COC(=O)C2CCC(=O)N2)cc1 (configuration not stated)	-	-	-	-	-	-	-
COC(=O)NCC(c1ccco1)N1CCN(c2ccc(OC)cc2)CC1 (configuration not stated)	-	-	-	-	-	-	.
Cc1ccc2c(c1)sc1nc(=O)n(-c3ccccc3)c(=O)n12	-	-	-	-	-	-	-
Cc1cc(NC(=O)CSc2nc3ccccc3c(=O)n2Cc2ccccc2)no1	-	-	-	-	-	-	.
CCN(CC)S(=O)(=O)c1cc(NC(=O)c2ccc3c(c2)NC(=O)C(C)S3)ccc1C (configuration not stated)	.	-	-	-	-	-	.
N#C/C(=N\Nc1cccc(F)c1)C(=N)N1CCCCCC1	-	-	-	-	-	-	-
CCc1ccc(/C=N/NC(=O)c2cc(-c3ccncc3)nc3ccccc23)s1	-	63.4	-	-	-	-	49.8
COc1cc(/C=N/NS(=O)(=O)c2ccc(C)cc2)ccc1OCc1ccc(C(=O)O)cc1	-	63	-	-	-	-	-
Cc1ccc(NC(=O)c2cc(-n3cnnc3)ccc2Cl)cc1	-	-	-	-	-	-	.
CCC(=O)Nc1cc(SCCO)cc([N+](=O)[O-])c1	-	-	-	-	-	-	.
COc1ccc(N=C2C(=O)Nc3ccccc32)cc1	-	-	-	-	-	-	.
CCCc1cc(=O)[nH]c(SCC(=O)N2CC3(C)CC2CC(C)(C)C3)n1 (configuration not stated)	.	-	-	-	-	-	.
C/C(=N\NC(=O)c1ccncc1)c1ccc(NC(=O)c2ccc(Cl)cc2)cc1	.	-	-	-	-	-	-
SMILES	CHOP inhibitor	Jurkat NFkB inh	Gli-Sufu antag	XBP1 UPR activ	697 NFkB inh	CHOP UPR activ	Jurkat NFkB conf
COc1ccccc1Oc1ccc(-c2cnc3ccccc3n2)cc1[N+](=O)[O-]	-	59	-	-	-	-	-
COc1ccc(-c2nc(CS(=O)CC(=O)NCc3ccco3)c(C)o2)cc1 (configuration not stated)	-	-	-	-	-	-	.
CC1=CC(=O)C(C(C)C)=C/C1=N\OC(=O)c1cccc2nc(C)oc12	-	-	-	-	-	-	.
COCCN(C(=O)COC(=O)C1(C)CC1(Cl)Cl)c1c(N)n(Cc2ccccc2)c(=O)[nH]c1=O (configuration not stated)	.	-	-	-	-	-	.
O=C(CCc1nnc2n(CCc3ccccc3)c(=O)c3ccccc3n12)NCCCN1CCCCC1	.	-	-	-	-	-	.
C/C(=N\NC(=O)c1nnn(-c2nonc2N)c1-c1ccc2c(c1)OCO2)c1ccc(C)cc1	.	-	-	-	-	-	.
NC(=O)c1ccccc1NC(=O)/C=C/c1ccc(Cl)cc1	-	-	-	-	-	-	-
CCOc1ccc2nc(SCC(=O)Nc3ccc4c(c3)OCCO4)[nH]c2c1	-	-	-	-	-	-	.
CCOc1ccccc1CNc1ccc(O)cc1	-	.	-	.	.	.	.
Cc1cc(NC(=S)NC(=O)c2ccccc2)ccc1-c1cc2ccccc2oc1=O	-	59.1	-	-	-	-	-
Cc1cccc(-n2ncc3c(N4CC(C)CC(C)C4)ncnc32)c1 (configuration not stated)	-	-	-	-	-	-	-
COc1ccc(-c2nc(CSCC(=O)NCc3ccc4c(c3)OCO4)c(C)o2)cc1OC	-	-	-	-	-	-	.
Brc1ccccc1-c1nnc(-c2cccnc2)o1	-	-	-	-	-	-	.
Cc1nc2ccccc2c(=O)n1/N=C/c1ccccc1	-	-	-	-	-	-	.
CC/C(=C\c1ccc(N(C)C)cc1)c1ccncc1	.	.	-	.	.	.	.
O=C(Nc1ccccn1)c1cc2cc([N+](=O)[O-])ccc2s1	-	-	-	-	-	-	-
Cn1cc([N+](=O)[O-])c(C(=O)NC2CCCC2)n1	.	-	-	-	-	-	.
O=C(Nc1ccc([N+](=O)[O-])cc1)Nc1ccon1	.	63	-	-	-	-	-
COc1ccc(CCNc2oc(COc3ccccc3)nc2C#N)cc1	-	-	-	-	-	-	.
Cc1nnc(SCC(=O)NNC(=O)COc2ccc(Cl)cc2)n1C	.	-	-	-	-	-	.
COC(=O)c1cccc(NC(=O)NC(=O)c2ccccc2Cl)c1	-	62	-	-	-	-	-
O=C(Nc1ccn(Cc2ccccc2F)n1)c1ccc(COc2ccc(Br)cc2)cc1	-	52.8	-	-	-	-	52.2
Cc1cccc(NC(=O)Cn2ccn(-c3ccc4c(c3)OCCO4)c(=O)c2=O)c1	.	-	-	-	-	-	.
CCc1ccc2[nH]c(C(=O)N(C)c3ccc(F)cc3F)cc2c1	.	-	-	-	-	-	.
Cc1cccc(-n2ncc3c(NC4CCCCC4)ncnc32)c1	-	-	-	-	-	-	-
CC(=O)c1ccc(OCC(=O)Nc2ccccc2C(=O)NC2CC2)cc1	.	-	-	-	-	-	.
COc1ccc(-c2cc3ccc(OCC(C)=O)cc3oc2=O)cc1	.	-	-	-	-	-	-
CCNc1ccc(C(=O)OCC(=O)NC(C)c2ccccc2)cc1[N+](=O)[O-] (configuration not stated)	-	-	-	-	-	-	.

Bioassay records from PubChem BioAssay.
